Source: ChEMBL document CHEMBL1148611, “Selective inhibition of matrix metalloproteinase isozymes and in vivo protection against emphysema by substituted gamma-keto carboxylic acids” (J Med Chem, 2006)
The source made the active and inactive calls. The calls are words filed in the database; no cut-off is given here.

Experiments:
[1] = molecular target: T1, Interstitial collagenase (Homo sapiens) (UniProt P03956); test: Inhibitory activity against MMP1 upto 50uM
T1 sequence (whole entry): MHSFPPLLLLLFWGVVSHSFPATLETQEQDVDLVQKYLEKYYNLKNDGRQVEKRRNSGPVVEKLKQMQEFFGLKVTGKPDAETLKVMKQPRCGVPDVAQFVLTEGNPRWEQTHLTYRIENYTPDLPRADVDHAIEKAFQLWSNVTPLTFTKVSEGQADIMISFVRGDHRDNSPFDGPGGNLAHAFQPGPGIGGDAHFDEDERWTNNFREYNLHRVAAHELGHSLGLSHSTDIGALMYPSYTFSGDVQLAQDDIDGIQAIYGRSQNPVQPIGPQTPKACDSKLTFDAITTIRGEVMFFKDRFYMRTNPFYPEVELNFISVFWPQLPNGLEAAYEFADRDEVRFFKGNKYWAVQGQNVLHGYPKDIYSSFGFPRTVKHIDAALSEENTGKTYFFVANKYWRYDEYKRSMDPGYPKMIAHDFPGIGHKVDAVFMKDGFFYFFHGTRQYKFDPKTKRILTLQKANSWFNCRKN

[2] = molecular target: T2, Matrilysin (Homo sapiens) (UniProt P09237); test: Inhibitory activity against MMP7 upto 50uM
T2 sequence (whole entry): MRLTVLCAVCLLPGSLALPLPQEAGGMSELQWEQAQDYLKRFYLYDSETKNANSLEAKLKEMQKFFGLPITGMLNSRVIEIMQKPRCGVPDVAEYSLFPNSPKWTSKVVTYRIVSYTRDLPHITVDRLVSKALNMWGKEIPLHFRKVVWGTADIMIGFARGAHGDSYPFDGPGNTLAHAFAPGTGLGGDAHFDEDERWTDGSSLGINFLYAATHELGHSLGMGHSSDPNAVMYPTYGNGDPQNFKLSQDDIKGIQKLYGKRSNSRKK

[3] = molecular target: T3, Matrix metalloproteinase-15 (Homo sapiens, UniProt P51511); test: Inhibitory activity against MMP15 upto 50uM
Target sequence in this assay (P51511 132-669 limits assumed): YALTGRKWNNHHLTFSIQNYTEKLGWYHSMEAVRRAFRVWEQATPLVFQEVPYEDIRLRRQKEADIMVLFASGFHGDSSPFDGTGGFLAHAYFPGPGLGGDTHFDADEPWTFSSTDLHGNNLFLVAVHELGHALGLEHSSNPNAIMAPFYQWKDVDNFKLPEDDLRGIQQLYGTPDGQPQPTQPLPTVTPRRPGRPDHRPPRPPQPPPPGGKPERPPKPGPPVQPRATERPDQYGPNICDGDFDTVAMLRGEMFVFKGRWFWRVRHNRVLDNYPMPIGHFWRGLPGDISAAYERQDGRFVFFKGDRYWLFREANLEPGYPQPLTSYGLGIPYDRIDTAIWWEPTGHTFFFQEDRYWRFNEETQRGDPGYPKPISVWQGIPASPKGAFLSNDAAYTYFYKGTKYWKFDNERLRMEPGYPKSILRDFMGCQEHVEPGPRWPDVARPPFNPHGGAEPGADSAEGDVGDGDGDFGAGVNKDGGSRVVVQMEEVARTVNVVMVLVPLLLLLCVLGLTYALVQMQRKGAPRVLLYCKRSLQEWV

[4] = molecular target: T4, Matrix metalloproteinase-16 (Homo sapiens, UniProt P51512); test: Inhibitory activity against MMP16 upto 50uM
T4 sequence (P51512 whole entry): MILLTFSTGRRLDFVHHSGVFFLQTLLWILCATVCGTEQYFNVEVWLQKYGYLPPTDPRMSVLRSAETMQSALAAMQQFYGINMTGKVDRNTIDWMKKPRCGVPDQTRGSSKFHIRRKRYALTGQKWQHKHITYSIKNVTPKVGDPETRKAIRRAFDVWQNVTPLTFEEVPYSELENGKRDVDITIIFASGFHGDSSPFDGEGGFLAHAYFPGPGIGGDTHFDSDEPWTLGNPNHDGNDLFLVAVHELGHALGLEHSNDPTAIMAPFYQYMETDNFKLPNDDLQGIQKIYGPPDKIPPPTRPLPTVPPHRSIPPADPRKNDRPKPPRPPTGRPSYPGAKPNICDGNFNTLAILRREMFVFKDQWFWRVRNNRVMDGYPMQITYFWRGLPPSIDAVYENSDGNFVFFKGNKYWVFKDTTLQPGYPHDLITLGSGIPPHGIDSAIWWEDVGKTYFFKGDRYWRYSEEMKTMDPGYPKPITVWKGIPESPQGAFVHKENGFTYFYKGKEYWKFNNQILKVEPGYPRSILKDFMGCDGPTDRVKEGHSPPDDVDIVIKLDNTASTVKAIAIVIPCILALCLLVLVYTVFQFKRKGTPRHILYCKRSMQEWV

[5] = molecular target: T5, Matrix metalloproteinase-26 (Homo sapiens) (UniProt Q9NRE1); test: Inhibitory activity against MMP26 upto 50uM
T5 sequence (whole entry): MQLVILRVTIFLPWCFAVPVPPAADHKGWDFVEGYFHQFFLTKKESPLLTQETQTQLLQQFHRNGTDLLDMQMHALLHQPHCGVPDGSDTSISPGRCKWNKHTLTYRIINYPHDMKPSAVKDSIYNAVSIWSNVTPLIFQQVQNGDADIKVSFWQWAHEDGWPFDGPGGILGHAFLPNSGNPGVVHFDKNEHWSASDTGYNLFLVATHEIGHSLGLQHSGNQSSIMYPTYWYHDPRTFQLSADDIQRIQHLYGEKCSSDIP

Syrian golden hamster = test: Increase in lung weight, lung volumes, relative lung volumes and right ventricular hypertropy in PPE-treated Syrian hamster at 5 mg/kg; assay type: functional, organism-based; design: dose 5 mg/kg; settings: Mesocricetus auratus, Heart right ventricle
In short: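 Male golden Syrian hamsters with PPE-induced emphysema, compared with saline-treated controls, PPE-only animals and compound/saline-treated animals. Read-outs were wet weight of the left lung, lung volume, relative lung volume and right ventricular hypertrophy.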

[6] = molecular target: 72 kDa type IV collagenase (Homo sapiens, UniProt P08253); test: Inhibitory activity against MMP2
Chain of 72 kDa type IV collagenase (P08253 whole entry): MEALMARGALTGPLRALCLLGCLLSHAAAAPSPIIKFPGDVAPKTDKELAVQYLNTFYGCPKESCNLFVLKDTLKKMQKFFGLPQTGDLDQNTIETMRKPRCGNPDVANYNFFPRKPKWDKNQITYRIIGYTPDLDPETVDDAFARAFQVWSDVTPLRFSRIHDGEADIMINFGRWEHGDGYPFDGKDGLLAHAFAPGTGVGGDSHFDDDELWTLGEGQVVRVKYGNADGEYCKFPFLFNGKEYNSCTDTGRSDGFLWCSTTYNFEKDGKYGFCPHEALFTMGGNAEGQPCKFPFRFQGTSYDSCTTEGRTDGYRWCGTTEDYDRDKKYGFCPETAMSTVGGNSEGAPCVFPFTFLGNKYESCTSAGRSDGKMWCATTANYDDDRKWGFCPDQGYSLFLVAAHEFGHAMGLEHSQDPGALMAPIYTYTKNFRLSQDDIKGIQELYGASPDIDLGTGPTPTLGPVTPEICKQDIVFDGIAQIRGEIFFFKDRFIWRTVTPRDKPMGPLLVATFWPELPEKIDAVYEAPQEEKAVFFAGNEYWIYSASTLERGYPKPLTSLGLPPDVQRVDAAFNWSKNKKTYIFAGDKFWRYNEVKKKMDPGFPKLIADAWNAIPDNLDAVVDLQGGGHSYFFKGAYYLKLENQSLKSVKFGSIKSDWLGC

[7] = molecular target: T2, Matrilysin (Homo sapiens); test: Inhibitory activity against MMP7 upto 50 uM
[8] = molecular target: T6, Matrix metalloproteinase-9 (Homo sapiens, UniProt P14780); test: Inhibitory activity against MMP9
T6 sequence (P14780 whole entry): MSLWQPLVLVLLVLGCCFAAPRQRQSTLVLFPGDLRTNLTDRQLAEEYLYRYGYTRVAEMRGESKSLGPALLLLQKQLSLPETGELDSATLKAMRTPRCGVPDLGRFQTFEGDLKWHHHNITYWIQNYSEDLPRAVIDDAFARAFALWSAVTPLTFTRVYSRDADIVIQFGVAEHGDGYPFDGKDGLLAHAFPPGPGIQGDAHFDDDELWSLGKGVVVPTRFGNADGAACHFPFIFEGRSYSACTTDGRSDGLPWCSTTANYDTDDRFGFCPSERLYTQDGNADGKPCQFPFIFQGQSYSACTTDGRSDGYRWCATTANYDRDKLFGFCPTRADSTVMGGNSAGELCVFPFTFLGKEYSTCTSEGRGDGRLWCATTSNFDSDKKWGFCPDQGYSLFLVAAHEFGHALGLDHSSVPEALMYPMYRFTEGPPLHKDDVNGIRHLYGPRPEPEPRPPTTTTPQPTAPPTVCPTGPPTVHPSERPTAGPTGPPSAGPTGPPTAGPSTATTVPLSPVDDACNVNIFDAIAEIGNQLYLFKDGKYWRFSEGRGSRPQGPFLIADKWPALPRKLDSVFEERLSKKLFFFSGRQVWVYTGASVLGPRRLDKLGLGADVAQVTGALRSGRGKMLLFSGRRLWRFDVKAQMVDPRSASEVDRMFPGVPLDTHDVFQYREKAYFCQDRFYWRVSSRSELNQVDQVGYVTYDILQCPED

[9] = molecular target: Macrophage metalloelastase (Homo sapiens, UniProt P39900); test: Inhibitory activity against MMP12
Chain of Macrophage metalloelastase (P39900 whole entry): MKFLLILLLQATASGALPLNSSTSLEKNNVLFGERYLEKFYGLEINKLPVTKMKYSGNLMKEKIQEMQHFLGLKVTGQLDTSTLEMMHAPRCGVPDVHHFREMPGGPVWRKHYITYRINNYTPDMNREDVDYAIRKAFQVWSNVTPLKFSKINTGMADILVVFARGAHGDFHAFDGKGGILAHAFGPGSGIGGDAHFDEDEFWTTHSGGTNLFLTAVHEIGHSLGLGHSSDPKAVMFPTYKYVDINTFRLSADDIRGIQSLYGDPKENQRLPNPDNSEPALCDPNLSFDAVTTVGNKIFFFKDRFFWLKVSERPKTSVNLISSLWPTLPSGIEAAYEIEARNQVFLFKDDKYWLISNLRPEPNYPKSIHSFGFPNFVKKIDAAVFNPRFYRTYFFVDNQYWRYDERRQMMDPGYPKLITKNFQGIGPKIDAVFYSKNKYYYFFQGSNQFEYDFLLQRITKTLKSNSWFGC

[10] = molecular target: T6, Matrix metalloproteinase-9; test: Inhibitory activity against MMP9 upto 50uM
[11] = molecular target: T7, Matrix metalloproteinase-14 (Homo sapiens, UniProt P50281); test: Inhibitory activity against MMP14 upto 50uM
[12] = molecular target: T7, Matrix metalloproteinase-14; test: Inhibitory activity against MMP14
[13] = molecular target: T3, Matrix metalloproteinase-15; test: Inhibitory activity against MMP15
Target sequence in this assay (P51511 whole entry): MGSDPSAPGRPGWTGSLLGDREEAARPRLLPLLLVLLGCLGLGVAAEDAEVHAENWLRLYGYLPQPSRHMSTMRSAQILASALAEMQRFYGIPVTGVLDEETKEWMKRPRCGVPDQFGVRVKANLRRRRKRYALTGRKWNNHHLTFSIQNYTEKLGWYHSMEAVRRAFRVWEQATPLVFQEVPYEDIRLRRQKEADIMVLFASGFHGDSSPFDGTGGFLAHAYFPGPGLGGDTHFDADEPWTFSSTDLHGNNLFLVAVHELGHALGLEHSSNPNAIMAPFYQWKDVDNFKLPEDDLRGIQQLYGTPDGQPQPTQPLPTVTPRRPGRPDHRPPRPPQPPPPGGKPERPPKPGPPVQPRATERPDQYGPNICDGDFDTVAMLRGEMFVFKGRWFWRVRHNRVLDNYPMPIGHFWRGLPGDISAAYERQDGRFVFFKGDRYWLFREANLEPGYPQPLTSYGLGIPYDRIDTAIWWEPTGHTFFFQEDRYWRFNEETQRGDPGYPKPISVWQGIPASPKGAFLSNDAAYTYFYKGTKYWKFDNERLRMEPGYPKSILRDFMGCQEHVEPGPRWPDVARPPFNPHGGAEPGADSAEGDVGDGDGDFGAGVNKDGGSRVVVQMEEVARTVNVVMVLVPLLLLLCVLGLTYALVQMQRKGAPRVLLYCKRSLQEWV

[14] = molecular target: T4, Matrix metalloproteinase-16; test: Inhibitory activity against MMP16
[15] = molecular target: T8, Matrix metalloproteinase-26 (Homo sapiens, UniProt Q9NRE1); test: Inhibitory activity against MMP26
T8 sequence (Q9NRE1 whole entry): T5 sequence (whole entry)

Activity [1]	Activity [2]	Activity [3]	Activity [4]	Activity [5]	IC50 [6] [µM]	Activity [7]	IC50 [8] [µM]	IC50 [9] [µM]	Activity [10]	Activity [11]	IC50 [12] [µM]	IC50 [13] [µM]	IC50 [14] [µM]	IC50 [15] [µM]	Compound	Activity (Syrian golden hamster)
inactive	inactive	inactive	inactive	inactive	0.55	inactive	1.51	0.2							CCCCCCC(CC(=O)O)C(=O)c1ccc(C#Cc2ccc(Cl)cc2)cc1 (stereo unspecified)	Active
inactive		inactive	inactive	inactive	3.07	inactive		12.5	inactive	inactive					CCCCCCCCC#Cc1ccc(C(=O)CCC(=O)O)cc1	
					1.66		5.41	0.45							CCCCCCC(CC(=O)O)C(=O)c1ccc(C#Cc2ccccc2)cc1 (stereo unspecified)	
inactive		inactive	inactive	inactive	5.74	inactive		7.56	inactive	inactive					CCC(CC(=O)O)C(=O)c1ccc(C#CCOCc2ccccc2)cc1 (stereo unspecified)	
					1.12		3.39	0.32							O=C(O)CC(CC1CCCC1)C(=O)c1ccc(C#Cc2ccccc2)cc1 (stereo unspecified)	
					3.43		10	1.14							O=C(O)CC(Cc1ccc(F)cc1)C(=O)c1ccc(C#Cc2ccccc2)cc1 (stereo unspecified)	
					2.11		9.29	0.6							O=C(O)CC(Cc1ccccc1)C(=O)c1ccc(C#Cc2ccccc2)cc1 (stereo unspecified)	
inactive		inactive	inactive	inactive	15.4	inactive		24.7	inactive	inactive					O=C(O)CCC(=O)c1ccc(C#CCO)cc1	
inactive		inactive	inactive		23.1	inactive		25.7	inactive	inactive					O=C(O)CCC(=O)c1ccc(C#CCOCc2ccccc2)cc1	
inactive					0.44	inactive	3.6	0.48			30.6	13.9	32	18.1	CCC(CC(=O)O)C(=O)c1ccc(C#Cc2ccccc2)cc1 (stereo unspecified)	
